Sampled rows, rich in hits. Any-hit rate of the full collection: about 3.5%.
PAFAH2 FP inh – PAFAH2 enzyme inhibitors, primary screen, biochemical, fluorescence polarization, human; recombinant PAFAH2, FP-rhodamine activity probe; inhibition, % at 3.39 µM; Platelet-activating factor acetylhydrolase 2, cytoplasmic (Homo sapiens), Q99487; actives 0.99% (n = 340,000);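 active means inhibition above the mean over all tested compounds plus 3 SD, cut at about 30% in these data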;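 further: inhibitors block probe labeling of enzyme so polarization drops; 0% = enzyme with DMSO and 100% = wells lacking PAFAH2 protein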
PAFAH1B2 FP inh – PAFAH1B2 enzyme inhibitors, primary screen, biochemical, fluorescence polarization, human | Platelet-activating factor acetylhydrolase IB subunit alpha2 (Homo sapiens), P68402 | recombinant PAFAH1B2, FP-rhodamine activity probe | inhibition, % at 3.39 µM | actives 1.2% (n = 340,000) | AID 492953, 2010;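 active means inhibition above the mean of all tested compounds plus 3 SD, cut at about 24% in these data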;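 further: 0% = enzyme with DMSO and 100% = wells lacking PAFAH1B2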
PAFAH1B3 FP inh – PAFAH1B3 enzyme inhibitors, primary screen, biochemical, fluorescence polarization, human | actives 0.28% (n = 340,000) | AID 492972, 2010 | inhibition, % at 3.39 µM | recombinant PAFAH1B3, FP-rhodamine probe | Platelet-activating factor acetylhydrolase IB subunit alpha1 (Homo sapiens), Q15102;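 active means inhibition above the screen-wide average of all tested compounds plus 3 SD, cut at about 25% in these data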;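 further: 0% = enzyme with DMSO only and 100% = wells lacking PAFAH1B3 protein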
PREPL inh – PREPL enzyme inhibitors, primary screen, biochemical, fluorescence polarization; recombinant PREPL, fluorescence polarization activity-based probe; actives 0.68% (n = 320,000); Prolyl endopeptidase-like (Homo sapiens), Q4J6C6; inhibition, % at 5.96 µM; in the data active means inhibition above about 43%;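 further: 0% = enzyme with DMSO and 100% = wells lacking enzyme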
Target sequence (Q4J6C6 whole entry, looked up): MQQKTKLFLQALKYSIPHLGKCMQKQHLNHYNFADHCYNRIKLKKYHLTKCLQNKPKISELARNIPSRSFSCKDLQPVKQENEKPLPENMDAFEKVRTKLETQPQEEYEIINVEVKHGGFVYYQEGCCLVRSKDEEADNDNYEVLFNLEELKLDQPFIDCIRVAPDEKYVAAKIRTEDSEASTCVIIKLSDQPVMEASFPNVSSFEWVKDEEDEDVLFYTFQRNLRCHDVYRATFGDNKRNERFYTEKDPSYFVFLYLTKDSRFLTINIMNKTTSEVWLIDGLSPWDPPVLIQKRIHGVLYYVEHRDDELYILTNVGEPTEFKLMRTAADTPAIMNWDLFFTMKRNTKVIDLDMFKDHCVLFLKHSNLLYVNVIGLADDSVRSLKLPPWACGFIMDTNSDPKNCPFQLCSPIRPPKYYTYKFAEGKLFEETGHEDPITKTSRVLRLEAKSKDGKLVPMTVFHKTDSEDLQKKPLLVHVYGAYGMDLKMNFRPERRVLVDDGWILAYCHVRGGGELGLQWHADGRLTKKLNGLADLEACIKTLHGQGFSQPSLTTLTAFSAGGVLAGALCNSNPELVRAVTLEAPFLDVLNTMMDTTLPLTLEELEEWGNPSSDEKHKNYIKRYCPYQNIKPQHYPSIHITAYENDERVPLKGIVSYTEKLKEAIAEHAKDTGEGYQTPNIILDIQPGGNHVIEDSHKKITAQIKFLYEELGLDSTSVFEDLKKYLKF
pPAFAH inh – pPAFAH enzyme inhibitors, primary screen, biochemical, fluorescence polarization, human; Platelet-activating factor acetylhydrolase (Homo sapiens), Q13093; recombinant pPAFAH, FP-rhodamine probe fluorescence polarization; inhibition, % at 3.39 µM; actives 1.5% (n = 330,000);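 active means inhibition above the mean inhibition across the screen plus 3 SD, cut at about 25% in these data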;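 further: inhibitors block binding of the rhodamine activity-based probe so polarization drops; 0% = enzyme with DMSO and 100% = wells lacking pPAFAH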
Apaf1 inhib – inhibitors of human Apaf-1 apoptosome, primary screen, biochemical, DEVD-Rh110 fluorescence, uHTS. inhibition, % at 20 µM. Apoptotic protease-activating factor 1 (Homo sapiens), O14727. reconstituted apoptosome caspase-3 activity. actives 0.71% (n = 330,000); active means inhibition of at least 40% at 20 µM;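 further: plate controls were DMSO wells for no effect and DEVD-CHO caspase inhibitor wells for full effect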
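System: Apoptosome proteins | Medium: Hepes pH 7.5 with detergent and BSA | Also added: Cytochrome c trigger plus (Z-DEVD)2-Rh110 caspase-3 substrate | Incubation: 30 min compound preincubation, 50 min activation, room temperature | Detection: Rhodamine 110 fluorescence at Ex 480/Em 540 nm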
Numbers without * were called inactive; / = not tested or not shown.

SMILES	PAFAH2 FP inh	PAFAH1B2 FP inh	PAFAH1B3 FP inh	PREPL inh	pPAFAH inh	Apaf1 inhib
CN(CCS(=O)(=O)c1ccc(Cl)cc1)Cc1cccnc1	7	7	2	-3	-1	-18
O=C(COc1ccc(F)cc1)Nc1c(C(=O)N2CCC(N3CCCCC3)CC2)oc2ccccc12	-3	-2	6	10	-2	16
CC1=NN(c2ccccc2)C(=O)/C1=C\c1ccc(Oc2ccc([N+](=O)[O-])cc2[N+](=O)[O-])cc1	25	8	18	11	10	92*
COc1ccc(CCN2C(=NC(=O)CC(C)C)SC3CS(=O)(=O)CC32)cc1OC (centres undefined)	1	6	3	-12	-2	-2
Cc1ccccc1NS(=O)(=O)c1ccc(OCC(=O)NCc2ccccn2)cc1	11	2	10	-9	29*	3
COc1ccc(CNC(=O)COC(=O)c2ccc(C)c(S(=O)(=O)N3CCOCC3)c2)cc1	13	2	4	2	13	-5
O=C(Nc1ccc2c(c1)CCC2)Nc1ccc2c(c1)OCO2	2	2	7	5	25*	-7
CCOC(=O)CCCNC(=O)COC(=O)c1ccc(O)cc1	19	1	5	-5	6	0
N/C(=C\C(=O)c1cc(Cl)ccc1O)C(Cl)(Cl)Cl	15	0	79*	-12	4	-6
CCCC[C@@H]1CNCCN1CCc1cc(C(F)(F)F)cc(C(F)(F)F)c1	-3	4	9	10	2	19
CCCN(CC(=O)Nc1ccccc1OC)C(=O)Cn1[nH]c(=O)c2ccccc2c1=O	-2	0	2	3	2	-8
COC1=C(N)C(=O)c2nc(-c3nc(C(=O)O)c(C)c(-c4ccc(OC)c(OC)c4O)c3N)ccc2C1=O	/	/	/	19	1	84*
Cc1ccc(C(CCN(Cc2ccccc2)C(=O)c2ccco2)c2ccco2)cc1 (centres undefined)	15	-4	1	-3	30*	17
CC1CC(C)CN(C(=O)c2cccc3c2-c2ccccc2C3=O)C1 (centres undefined)	4	28*	7	-18	5	-12
CCCC(=O)Nc1ccc(NC(=O)c2cc3ccccc3o2)c(OC)c1	-4	5	7	15	0	-13
O=C(C1CCN(S(=O)(=O)c2ccc(Br)cc2)CC1)N1CCOCC1	-3	24	4	12	0	8
COc1ccc(CCNC(=O)C(=O)NCC2OCCN2S(=O)(=O)c2ccc(OC)c(OC)c2)cc1 (centres undefined)	2	3	-5	3	-1	8
Cc1ccc(N(C(=O)Cn2nnc3ccccc32)C(C(=O)NCc2ccccc2)c2ccccn2)cc1 (centres undefined)	2	26*	-4	10	-1	11
Cc1ccc(SCC(=O)Nc2cccc(C)c2)cc1	-1	29*	11	-10	4	5
CCN(Cc1ccccc1)C(=O)CCc1nnc(CCCc2ccccc2)o1	-8	26*	10	5	1	-4
COc1cccc2c1C1(O)C2CCCCCCCCCC12OCCCO2 (centres undefined)	11	25*	0	/	/	/
COc1ccc(CCNC(=O)COC(=O)c2ccccc2NCCO)cc1OC	-3	0	7	-1	6	2
CCCCCCOc1ccc(N2C(=O)CC(N(CCc3ccc(S(N)(=O)=O)cc3)C(C)=O)C2=O)cc1 (centres undefined)	0	4	6	-7	11	9
COc1ccc(S(=O)(=O)Nc2ccccc2C)cc1C(=O)N1CCOCC1	8	1	3	0	26*	-7
COc1cc(CNC(=O)CCCC/C=C/C(C)C)ccc1O	-2	3	5	2	25*	-1
SMILES	PAFAH2 FP inh	PAFAH1B2 FP inh	PAFAH1B3 FP inh	PREPL inh	pPAFAH inh	Apaf1 inhib
Nc1c(C(=O)NCc2ccco2)sc2nc3c(cc12)C(=O)CCC3	1	2	-7	17	28*	-1
Clc1ccc(Cn2c(/C=C/c3ccco3)nc3ccccc32)cc1	-1	-8	-11	21	33*	19
CCOc1ccc(S(=O)(=O)N2CCCCC2)cc1NC(=O)CN1C(=O)NC(C)(c2ccccc2)C1=O (centres undefined)	-2	4	2	-2	6	15
O=C(CSCc1ccco1)c1ccc(Cl)s1	/	/	/	-7	25*	6
CCOc1ccccc1NC(=O)C(=O)N/N=C/c1cc(Br)ccc1O	10	5	4	11	26*	3
O=C1N[C@H](Cc2ccccc2)COC(=O)[C@@H](Cc2ccc(F)cc2)CC/C=C/C[C@H]1CC(=O)N(CCO)Cc1ccccc1	28	6	-3	30	29*	24
CNc1nc(N)nc(-c2cc(Cl)ccc2OC)n1	1	12	12	-1	0	-14
CC(=O)NNC(=O)c1sc(=S)n2c1[nH]c(=O)c1sccc12	20	6	17	1	33*	2
O=C(CN1CCN(S(=O)(=O)c2ccc(Cl)cc2)CC1)NC1CCCC1	2	29*	6	11	-3	-10
O=S(=O)(c1ccc(S(=O)(=O)N2CCC3(CC2)OCCO3)cc1)N1CCCC1	1	5	2	9	2	-1
C/C(=N/NC(=O)c1cc2ccccc2cc1O)c1ccco1	-7	5	15	19	40*	17
CC(/C=N/NC(=O)CSc1nnc(SCc2ccccc2)s1)=C\c1ccco1	7	0	9	6	27*	24
O=[N+]([O-])c1cc(-c2csc(NCCc3nc4cc(Cl)c(Cl)cc4n3CCCO)n2)ccc1Cl	-3	18	16	23	31*	0
O=c1[nH]c(S)c(/C=C2\C=Nc3ccccc32)s1	/	/	/	12	25*	12
O=C(/C=C\c1ccc(-c2ccccc2)o1)c1ccccc1	4	5	-1	7	24	5
COc1ccc(C(CNC(=O)COc2cc(C)ccc2Cl)N2CCCCC2)cc1 (centres undefined)	1	4	2	10	1	22
C=CC[C@@H](Cc1ccc(F)cc1)C(=O)OC[C@H]1CCCN1C(=O)[C@H](CC=C)CC(=O)N[C@H](CO)Cc1ccccc1	1	11	9	30	1	31
CC(=O)Oc1ccc(C2=NN(c3ccccc3)C(c3ccccc3)C2)cc1 (centres undefined)	-4	2	8	2	8	9
CC(=O)c1ccc(NC(=O)C2CCN(S(=O)(=O)c3cccnc3)CC2)cc1	2	0	-1	0	5	-11
Cc1ccc(Nc2cnn(C34CC5CC(CC(CC(=O)O)(C5)C3)C4)c(=O)c2Cl)c(Cl)c1	8	8	6	3	2	3
